Assay results taken from publication PMC11888271 (bioRxiv, 2025).
Several values for one entry are separate records, joined by “and”; a condition that tells them apart may be missing. Identical values can stand only once. Peptide text beside a SMILES is read from it. * marks the point of attachment. Cbz = O=C(OCc1ccccc1)*; CH2F = FC*

Tests used:
Type in all cases: biochemical
caspase-8 = caspase-8 (Homo sapiens, UniProt Q14790); assay: In vitro inhibition assay, caspase-8; settings: IC50, caspase-8, 0.25 activity units/μL, 200 μM Ac-LEHD-AMC substrate
caspase-5 = biological target: T1, caspase-5 (Homo sapiens, UniProt P51878); assay: In vitro inhibition assay, caspase-5
T1 sequence (P51878 137-327 limits assumed): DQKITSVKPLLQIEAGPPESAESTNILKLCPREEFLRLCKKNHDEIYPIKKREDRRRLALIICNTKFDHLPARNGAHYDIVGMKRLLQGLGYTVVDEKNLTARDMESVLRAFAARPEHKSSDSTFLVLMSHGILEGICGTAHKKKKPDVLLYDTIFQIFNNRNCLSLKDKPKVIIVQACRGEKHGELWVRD
T1 sequence (P51878 347-434 limits assumed): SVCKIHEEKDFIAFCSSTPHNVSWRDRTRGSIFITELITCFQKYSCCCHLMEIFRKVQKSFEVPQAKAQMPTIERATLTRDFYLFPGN
In short: (§1)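 Recombinant caspase at 0.25 activity units/µL in pH 7 PIPES buffer (100 mM NaCl, 10 mM DTT, 1 mM EDTA, 0.1% CHAPS, 10% sucrose). Saturating AMC substrate: Ac-WEHD 200 µM (caspase-1, -5) or 1000 µM (-4, -11); Ac-DEVD 100 µM (-3, -6, -7), or 25 µM for -3/-7 with a pan-caspase FMK inhibitor. Fluorescence read every 5 min. Background-subtracted linear rates normalised to no-inhibitor; three runs pooled and fitted to Y=100/(1+X/IC50).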

caspase-11 = biological target: T2, caspase-11 (Mus musculus, UniProt P70343); assay: In vitro inhibition assay, caspase-11
T2 sequence (P70343 81-266 limits assumed): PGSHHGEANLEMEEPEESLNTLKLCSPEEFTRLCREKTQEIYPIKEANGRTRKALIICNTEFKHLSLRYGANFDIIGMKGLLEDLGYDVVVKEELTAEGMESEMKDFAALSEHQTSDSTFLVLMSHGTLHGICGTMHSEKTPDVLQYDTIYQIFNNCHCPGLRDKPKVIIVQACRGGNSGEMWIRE
T2 sequence (P70343 286-373 limits assumed): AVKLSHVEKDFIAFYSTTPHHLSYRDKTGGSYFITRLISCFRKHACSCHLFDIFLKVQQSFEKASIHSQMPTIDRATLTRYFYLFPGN
In short: as §1

caspase-1 = biological target: T3, caspase-1 (Homo sapiens, UniProt P29466); assay: In vitro inhibition assay, caspase-1
T3 sequence (P29466 120-297 limits assumed): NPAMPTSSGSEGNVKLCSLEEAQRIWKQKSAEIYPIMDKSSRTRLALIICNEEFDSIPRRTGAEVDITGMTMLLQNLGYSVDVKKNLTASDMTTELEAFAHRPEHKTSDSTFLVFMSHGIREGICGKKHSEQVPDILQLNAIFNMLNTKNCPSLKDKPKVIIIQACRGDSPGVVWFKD
T3 sequence (P29466 317-404 limits assumed): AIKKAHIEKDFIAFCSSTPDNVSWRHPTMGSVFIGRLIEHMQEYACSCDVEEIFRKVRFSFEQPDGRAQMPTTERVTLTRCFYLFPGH
In short: as §1

caspase-3 = biological target: T4, caspase-3 (Homo sapiens, UniProt P42574); assay: In vitro inhibition assay, caspase-3
T4 sequence (P42574 29-175 limits assumed): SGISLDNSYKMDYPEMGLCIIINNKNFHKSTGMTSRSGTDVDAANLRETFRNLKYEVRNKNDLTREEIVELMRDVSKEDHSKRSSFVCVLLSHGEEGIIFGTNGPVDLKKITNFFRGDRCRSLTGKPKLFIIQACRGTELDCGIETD
T4 sequence (P42574 176-277 limits assumed): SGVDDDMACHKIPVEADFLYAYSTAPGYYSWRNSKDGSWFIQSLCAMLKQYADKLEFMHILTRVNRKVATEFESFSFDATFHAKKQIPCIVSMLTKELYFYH
In short: as §1

caspase-6 = biological target: T5, caspase-6 (Homo sapiens, UniProt P55212); assay: In vitro inhibition assay, caspase-6
T5 sequence (P55212 24-179 limits assumed): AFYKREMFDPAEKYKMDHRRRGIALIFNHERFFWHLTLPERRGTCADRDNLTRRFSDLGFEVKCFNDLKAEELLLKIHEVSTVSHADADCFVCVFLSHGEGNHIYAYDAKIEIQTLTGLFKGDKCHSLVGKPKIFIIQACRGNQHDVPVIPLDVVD
T5 sequence (P55212 194-293 limits assumed): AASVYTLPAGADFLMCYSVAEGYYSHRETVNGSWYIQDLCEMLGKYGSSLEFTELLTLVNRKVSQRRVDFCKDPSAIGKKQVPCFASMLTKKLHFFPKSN
In short: as §1

caspase-4 = biological target: T6, caspase-4 (Homo sapiens, UniProt P49662); assay: In vitro inhibition assay, caspase-4
T6 sequence (P49662 81-270 limits assumed): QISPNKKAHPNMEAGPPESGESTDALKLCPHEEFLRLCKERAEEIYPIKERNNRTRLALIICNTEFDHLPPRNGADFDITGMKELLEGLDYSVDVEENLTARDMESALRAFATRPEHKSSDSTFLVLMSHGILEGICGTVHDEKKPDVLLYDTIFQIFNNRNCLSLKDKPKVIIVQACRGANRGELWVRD
T6 sequence (P49662 290-377 limits assumed): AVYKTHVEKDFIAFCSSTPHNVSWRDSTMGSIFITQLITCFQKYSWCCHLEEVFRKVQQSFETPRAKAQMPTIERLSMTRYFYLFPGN
In short: as §1

caspase-10 = biological target: T7, caspase-10 (Homo sapiens, UniProt Q92851); assay: In vitro inhibition assay, caspase-10; settings: IC50, caspase-10, 0.25 activity units/μL, 200 μM Ac-LEHD-AMC substrate
T7 sequence (Q92851 220-415 limits assumed): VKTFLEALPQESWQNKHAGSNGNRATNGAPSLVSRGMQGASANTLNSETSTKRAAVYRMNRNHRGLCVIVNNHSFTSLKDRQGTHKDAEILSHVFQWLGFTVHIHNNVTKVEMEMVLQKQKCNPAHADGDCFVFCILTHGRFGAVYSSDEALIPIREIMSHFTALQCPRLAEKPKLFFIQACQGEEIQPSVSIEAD
T7 sequence (Q92851 416-521 limits assumed): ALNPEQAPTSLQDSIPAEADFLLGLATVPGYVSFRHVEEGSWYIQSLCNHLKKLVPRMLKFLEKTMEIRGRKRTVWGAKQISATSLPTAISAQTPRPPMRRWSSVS

caspase-7 = biological target: T8, caspase-7 (Homo sapiens, UniProt P55210); assay: In vitro inhibition assay, caspase-7
T8 sequence (P55210 24-198 limits assumed): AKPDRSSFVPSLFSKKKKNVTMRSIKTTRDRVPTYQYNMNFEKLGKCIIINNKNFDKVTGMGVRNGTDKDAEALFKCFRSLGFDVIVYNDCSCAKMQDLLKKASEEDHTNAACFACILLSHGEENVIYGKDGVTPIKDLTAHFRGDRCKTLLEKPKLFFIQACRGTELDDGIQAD
T8 sequence (P55210 207-303 limits assumed): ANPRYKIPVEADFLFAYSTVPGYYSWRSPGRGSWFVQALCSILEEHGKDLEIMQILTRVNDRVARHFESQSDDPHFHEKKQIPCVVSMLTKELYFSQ
In short: as §1

caspase-9 = biological target: T9, caspase-9 (Homo sapiens, UniProt P55211); assay: In vitro inhibition assay, caspase-9; settings: IC50, caspase-9 (different preparation), 1 activity unit/μL, 200 μM Ac-LEHD-AMC substrate
T9 sequence (P55211 1-315 limits assumed): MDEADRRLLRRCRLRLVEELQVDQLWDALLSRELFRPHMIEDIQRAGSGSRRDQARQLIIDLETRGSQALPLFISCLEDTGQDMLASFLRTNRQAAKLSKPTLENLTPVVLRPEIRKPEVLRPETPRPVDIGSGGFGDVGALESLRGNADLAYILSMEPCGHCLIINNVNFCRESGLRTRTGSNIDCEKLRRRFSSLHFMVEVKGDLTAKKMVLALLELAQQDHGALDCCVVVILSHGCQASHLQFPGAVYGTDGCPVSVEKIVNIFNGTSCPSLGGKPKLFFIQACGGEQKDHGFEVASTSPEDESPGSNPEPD
T9 sequence (P55211 331-416 limits assumed): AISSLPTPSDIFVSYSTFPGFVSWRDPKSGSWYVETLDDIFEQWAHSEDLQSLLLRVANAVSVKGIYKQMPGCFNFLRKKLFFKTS

Chain of caspase-8 (Q14790 217-374 limits assumed): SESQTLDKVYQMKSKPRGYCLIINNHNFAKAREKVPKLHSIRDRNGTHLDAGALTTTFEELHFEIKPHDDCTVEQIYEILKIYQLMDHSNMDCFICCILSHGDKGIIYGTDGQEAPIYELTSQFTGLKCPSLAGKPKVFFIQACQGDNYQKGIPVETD
Chain of caspase-8 (Q14790 385-479 limits assumed): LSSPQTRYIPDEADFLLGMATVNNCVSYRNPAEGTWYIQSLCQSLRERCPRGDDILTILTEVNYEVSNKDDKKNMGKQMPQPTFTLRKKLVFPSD

Row | SMILES | IC50 (caspase-8) | IC50 (caspase-5) [µM] | IC50 (caspase-11) [µM] | IC50 (caspase-1) [µM] | IC50 (caspase-3) [µM] | IC50 (caspase-6) [µM] | IC50 (caspase-4) [µM] | IC50 (caspase-10) | IC50 (caspase-7) [µM] | IC50 (caspase-9)
1 | CCO[C@@H]1OC(=O)C[C@@H]1NC(=O)[C@@H]1CCCN1C(=O)[C@@H](NC(=O)c1ccc(N)c(Cl)c1)C(C)(C)C [VX-765, (S)-1-((S)-2-{[1-(4-amino-3-chloro-phenyl)-methanoyl]-amino}-3,3-dimethyl-butanoyl)-pyrrolidine-2-carboxylic acid ((2R,3S)-2-ethoxy-5-oxo-tetrahydro-furan-3-yl)-amide] | 1 µM and 1.02 µM | 19.5 ± 1.37 | 81 ± 2.77 | 0.53 ± 0.09 | > 100 | > 100 | 30.1 ± 2.67 | 42 µM and 42.3 µM | > 100 | 4 µM and 4.01 µM
2 | CC[C@H](C)[C@H](NC(=O)OCc1ccccc1)C(=O)N[C@@H](CCC(=O)OC)C(=O)N[C@H](C(=O)N[C@@H](CC(=O)OC)C(=O)CF)[C@@H](C)O [z-IETD-FMK] (Cbz-IE(OMe)TD(OMe)-CH2F) | 0.35 ± 0.1 µM | 19.9 ± 1.19 | – | 5.72 ± 0.47 | 1.88 ± 0.26 | 0.06 ± 0.04 | – | 5.76 ± 1.1 µM | 2.63 ± 0.54 | 3.7 µM and 3.65 µM
3 | COC(=O)CC[C@H](NC(=O)[C@H](CC(C)C)NC(=O)OCc1ccccc1)C(=O)N[C@@H](Cc1c[nH]cn1)C(=O)N[C@@H](CC(=O)OC)C(=O)CF [z-LEHD-FMK] (Cbz-LE(OMe)HD(OMe)-CH2F) | 0.07 ± 0.01 µM | 2.31 ± 0.31 | – | 0.82 ± 0.13 | 1.07 ± 0.18 | 0.11 ± 0.06 | – | 3.59 ± 1.27 µM | 3.9 ± 0.29 | 1.5 µM and 1.58 µM
